# Experimental data pooled from the literature.
# Compare with care: the assays were run in different laboratories.
Structure (SMILES),tested on,test,test system,conditions,endpoint,value
Cc1nc(Nc2ncc(C(=O)Nc3c(C)cccc3Cl)s2)cc(N2CC[C@H](O)C2)n1,JVM-2,"cell growth or viability, ATP luminescence",,"10 µM, 72 h",inhibition,61%
COc1ccc(C=NNC(=O)CSc2nc3c(C)cccc3c(=O)n2-c2ccccc2)cc1OS(C)(=O)=O,Salmonella enterica,"microbial growth, well diffusion",TYPHIMURIUM,20 µg/mL,inhibition zone,3 mm
N=c1sc(C(=O)c2ccc(Nc3cnccn3)cc2)nn1-c1ccccc1,Salmonella enterica,"microbial growth, broth dilution",ATCC13076 TYPHIMURIUM,,MIC,100 µg/mL
Nc1ccc(S(=O)(=O)Nc2ncccn2)cc1,Bacillus cereus,"microbial growth, well diffusion",,20 µg/mL,inhibition zone,3 mm
O=C(O)c1ccc(NCc2ccc([N+](=O)[O-])cc2)cc1,NCI-H69,"cell growth or viability, resazurin",,72 h,IC50,> 100 µM
Cc1n[nH]c2ccc3nc(-c4ccc(C(=O)NCCN(C)C)cc4F)c4c(c3c12)CCCCC4,BJ,cell growth or viability,,72 h,GI50,> 10 µM
N=c1sc(C(=O)c2ccc(Nc3cnccn3)cc2)nn1-c1ccc([N+](=O)[O-])cc1,Salmonella enterica,"microbial growth, broth dilution",ATCC13076 TYPHIMURIUM,,MIC,6.25 µg/mL
CN(C)CCNC(=O)c1ccc(-c2nc3ccc4[nH]ncc4c3c3c2CCCCC3)cc1,BJ,cell growth or viability,,72 h,GI50,8.63 µM
O=C(O)c1ccc(NCc2cc(Br)ccc2O)cc1,NCI-H69,"cell growth or viability, resazurin",,72 h,IC50,> 100 µM
CS(=O)(=O)Oc1ccc(C=NNC(=O)CSc2nc3ccc(Cl)cc3c(=O)n2-c2ccccc2)cc1,Salmonella enterica,"microbial growth, well diffusion",TYPHIMURIUM,20 µg/mL,inhibition zone,2 mm
COc1cccc(CNc2ccc(C(=O)O)cc2)c1,NCI-H69,"cell growth or viability, resazurin",,72 h,IC50,> 100 µM
CN(C)CCNC(=O)c1ccc(-c2nc3ccc4[nH]ncc4c3c3c2CCCC3)c(F)c1,BJ,cell growth or viability,,72 h,GI50,9.72 µM
CCS(=O)(=O)Oc1ccc(C=NNC(=O)CSc2nc3ccc(Cl)cc3c(=O)n2-c2ccccc2)cc1,Salmonella enterica,"microbial growth, broth dilution",TYPHIMURIUM,,MIC,21 µg/mL
CC(=O)OCC1=C(C(=O)O)N2C(=O)[C@@H](NC(=O)Cc3cccs3)[C@H]2SC1,Salmonella enterica,"microbial growth, broth dilution",ATCC13076 TYPHIMURIUM,,MIC,3.12 µg/mL
CN(C)CCNC(=O)c1ccc(-c2nc3ccc4[nH]ncc4c3c3c2CCCC3)cc1,BJ,cell growth or viability,,72 h,GI50,> 10 µM
O=C(O)c1cn(C2CC2)c2cc(N3CCNCC3)c(F)cc2c1=O,Salmonella enterica,"microbial growth, well diffusion",TYPHIMURIUM,20 µg/mL,inhibition zone,4 mm
O=C(N[C@H](CO)[C@H](O)c1ccc([N+](=O)[O-])cc1)C(Cl)Cl,Salmonella enterica,"microbial growth, broth dilution",ATCC13076 TYPHIMURIUM,,MIC,6.25 µg/mL
CC(C)(C)c1cc(NC(=O)Nc2ccc(-c3cn4c(n3)sc3cc(OCCN5CCOCC5)ccc34)cc2)no1,BJ,cell growth or viability,,72 h,GI50,> 10 µM
